Measurements of several laboratories.
Protocols differ between the studies behind these lines.
Sample: plasma

The AUC(0-t) of COc1cc2c(Nc3ccc(Br)cc3F)ncnc2cc1OCC1CCN(C)CC1 is reported as 18900 ng·h/mL (human; oral; 65 mg/m²; multiple doses, patients).
For O=C(/C=C/c1cccc(S(=O)(=O)Nc2ccccc2)c1)NO, the AUC(0-t) was 54700 ng·h/mL (human; intravenous; 1800 mg/m²; patients).
With CO[C@@H]1[C@H](OC(=O)N2CC(CCN3CCOCC3)C2)CC[C@]2(CO2)[C@H]1[C@@]1(C)O[C@@H]1CC=C(C)C the AUC(0-t) was 8.07 ng·h/mL (human; subcutaneous; 2.4 mg; single dose, healthy volunteers).
The AUC(0-t) of C[C@@H](Nc1cc(F)cc(F)c1)c1cc(C(=O)N(C)C)cc2c(=O)cc(N3CCOCC3)oc12 is reported as 8350 ng·h/mL (human; oral; 360 mg; single dose, patients).
OC[C@H]1O[C@@H](c2ccc(Cl)c(Cc3ccc(O[C@H]4CCOC4)cc3)c2)[C@H](O)[C@@H](O)[C@@H]1O gave an AUC(0-t) of 0.402 µM·h (human; oral; 2.5 mg; single dose).
C#Cc1cccc(Nc2ncnc3cc(OCCOC)c(OCCOC)cc23)c1 gave an AUC(0-t) of 21.9 µM·h (human; oral; 100 mg; patients).
The AUC(0-t) of COCCOc1cnc2ccn([C@H](C)c3nnc4c(F)cc(-c5cnn(C)c5)cn34)c(=O)c2c1 is reported as 36900 ng·h/mL (human; oral; 200 mg; multiple doses, once daily, patients).
For CNCC[C@H](Oc1cccc2ccccc12)c1cccs1, the AUC(0-t) was 135 ng·h/mL (female human; oral; 30 mg; multiple doses, once daily).
With C=CC(=O)N1CCC(Oc2cc3c(Nc4ccc(Cl)c(Cl)c4F)ncnc3cc2OC)CC1 the AUC(0-t) was 474 ng·h/mL (human; oral; 16 mg; single dose, fed).
C[C@@H](Oc1ccc(S(C)(=O)=O)cc1C(=O)N1C[C@@H]2C[C@]2(c2cc(C(F)(F)F)on2)C1)C(F)(F)F gave an AUC(0-t) of 11 µM·h (human; oral; 25 mg; fed, tablet).
With COc1ccc([C@@H]2CN(C(=O)[C@@H](O)CO)C[C@@]2(C)[C@@H](C)O)cc1OC1CN(c2ccc(C)cn2)C1 the AUC(0-t) was 1590 ng·h/mL (human; oral; 5 mg; single dose, healthy volunteers).
The AUC(0-t) of Oc1cc(O)c2c(c1)O[C@@H](c1ccc(O)c(O)c1)[C@@H](O)C2 is reported as 6.9 ng·h/mL (human; oral; 30 mg; single dose).
The AUC(0-t) of Nc1cc(C(F)(F)F)c(-c2cc(N3CCOCC3)nc(N3CCOCC3)n2)cn1 is reported as 3830 ng·h/mL (human; oral; 50 mg/day; patients).
With COc1cc(N2CCC(N3CCN(C)CC3)CC2)ccc1Nc1ncnc(Nc2ccccc2S(=O)(=O)C(C)C)n1 the AUC(0-t) was 9170 ng·h/mL (human; oral; 200 mg; multiple doses, patients).
CC(C)c1nc(N(C)S(C)(=O)=O)nc(-c2ccc(F)cc2)c1/C=C/[C@@H](O)C[C@@H](O)CC(=O)O has an AUC(0-t) of 48.6 ng·h/mL (human; oral; 20 mg).
With CO[C@H]1CC[C@H](N2C(=O)CNc3ncc(-c4ccc(C(C)(C)O)nc4)nc32)CC1 the AUC(0-t) was 319 ng·h/mL (human; oral; 7.5 mg; patients).
FC(F)(F)c1ccc(CNc2ccc(Cc3c[nH]c4ncc(Cl)cc34)cn2)cn1 gave an AUC(0-t) of 28700 ng·h/mL (human; oral; 1600 mg; multiple doses, patients).
The AUC(0-t) of CC(=O)Oc1ccccc1C(=O)O is reported as 2630 ng·h/mL (human; oral; 650 mg; healthy volunteers).
C[C@@]1(c2cc(NC(=O)c3ccc(C#N)cn3)ccc2F)C=CSC(N)=N1 has an AUC(0-t) of 1000 ng·h/mL (human; oral; 10 mg; single dose).
The AUC(0-t) of CCOc1ccc(Cc2cc([C@@H]3S[C@H](CO)[C@@H](O)[C@H](O)[C@H]3O)c(OC)cc2C)cc1 is reported as 1650 ng·h/mL (male human; oral; 5 mg; single dose, fasted, healthy volunteers).
The AUC(0-t) of Cc1nc(NC(=O)N2CCC[C@H]2C(N)=O)sc1-c1ccnc(C(C)(C)C(F)(F)F)c1 is reported as 7600 ng·h/mL (human; oral; 90 mg; patients).
O=C(O)C[C@H](O)C[C@H](O)/C=C/c1c(C2CC2)nc2ccccc2c1-c1ccc(F)cc1 has an AUC(0-t) of 292 ng·h/mL (human; oral; 2 mg; single dose, fed, healthy volunteers, tablet).
For CCOc1cc([C@@H](CS(C)(=O)=O)N2C(=O)c3cccc(NC(C)=O)c3C2=O)ccc1OC, the AUC(0-t) was 2190 ng·h/mL (human; oral; 30 mg; single dose, healthy volunteers).
COc1cc2c(cc1OC)CN(CCc1ccc(NC(=O)c3cc(OC)c(OC)cc3NC(=O)c3cnc4ccccc4c3)cc1)CC2 gave an AUC(0-t) of 10.5 µM·h (human; intravenous; 1.5 mg/kg; patients).
CCCCC1=NC2(CCCC2)C(=O)N1Cc1ccc(-c2ccccc2S(=O)(=O)Nc2noc(C)c2C)c(COCC)c1 has an AUC(0-t) of 58100 ng·h/mL (human; oral; 200 mg; single dose, fasted, healthy volunteers).
The AUC(0-t) of NS(=O)(=O)c1ccc(NC(=O)Nc2ccc(F)cc2)cc1 is reported as 70700 ng·h/mL (human; oral; 1000 mg; multiple doses, once daily).
For CC(C)n1cc(C#N)c2cc(-n3cc(C(=O)O)cn3)ccc21, the AUC(0-t) was 91500 ng·h/mL (human; oral; 400 mg; single dose, fasted, healthy volunteers).
For CC(C)(O)c1ccccc1-c1ccc2[nH]c(/C=C/c3ccc(C(F)(F)F)cc3)nc2c1, the AUC(0-t) was 13100 ng·h/mL (male human; oral; 120 mg; single dose, fasted, healthy volunteers).
With CCNCCCNC/C=C\CNCCCNCC the AUC(0-t) was 79.8 ng·h/mL (human; intravenous; 50 mg; patients, infusion).
